# Legend:
# Mus musculus [1] = organism: Mus musculus; assay: Tested for potency towards inhibition of the twitch response in mouse vas deferens; type: functional
# Outline: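 Vasa deferentia from albino MF1 mice were mounted at 0.5 g initial tension in Mg2+-free Krebs at 37 °C, gassed 95% O2/5% CO2, and stimulated electrically (0.5 ms pulses). Increasing doses were added after washout; twitch amplitude at 14-15 min post-addition was compared with the pre-drug final minute. IC50 came from nonlinear-regression sigmoid log concentration-response curves, n = 6-8 tissues.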
# Cannabinoid receptor [2] = target: T1, Cannabinoid receptor (Rattus norvegicus, UniProt Q9QZN9+P20272); assay: Binding affinity for the cannabinoid receptor in the absence of phenylmethanesulfonyl fluoride (PMSF) was determined in rat fore brain membranes; type: cell membranes, Membrane
# Cannabinoid receptor [3] = target: T1, Cannabinoid receptor; assay: Binding affinity for the cannabinoid receptor in the presence of phenylmethanesulfonyl fluoride (PMSF) was determined in rat fore brain membranes; type: cell membranes, Membrane
# Mus musculus [4] = assay: Mean percentage time spend immobile on ring between 5 and 10 min at 6.25 (mg/kg) intravenous dose in 6 mice; type: ADME, organism-based; conditions: in vivo
# Outline: (§1)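 In male MF1 mice (23-29 g) dosed iv at time zero with a Tween 80/saline dispersion, each animal was placed at 5 min on a 5.5-cm horizontal ring on a 16-cm stalk. The percentage of the 5-min session spent immobile was scored. Ambient 20-22 °C, means ± SE, Dunnett's test versus vehicle.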
# Mus musculus [5] = assay: Mean difference between rectal temperature measured at time zero and rectal temperature measured at 10 min at 6.25 (mg/kg) intravenous dose in 6 mice; type: ADME, organism-based; conditions: in vivo
# Outline: (§2)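 Male MF1 mice (23-29 g), drug dispersed with two parts Tween 80 by weight in 0.9% saline, injected iv at time zero; Tween 80 vehicle control. Rectal thermistor probe inserted 3 cm, read shortly before time zero and at 10 min; change = difference. Mice unrestrained in separate cages, ambient 20-22 °C. Means ± SE, Dunnett's test versus vehicle.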
# Mus musculus [6] = assay: Mean percentage time spend immobile on ring between 5 and 10 min at 10 (mg/kg) intravenous dose in 6 mice; type: ADME, organism-based; conditions: in vivo; outline: as §1
# Mus musculus [7] = assay: Mean number of squares entered(counts) over a 5 min period after placement in the center of a walled arena marked out in 16 squares of equal size at 6.25 (mg/kg) intravenous dose in 6 mice; type: ADME, organism-based; conditions: in vivo
# Outline: (§3)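 Male MF1 mice (23-29 g) given drug iv at time zero (Tween 80/saline dispersion; vehicle control). Each mouse was placed immediately in the centre of a 30 × 30 cm walled arena divided into 16 equal squares. Squares entered from 0 to 5 min were counted. Ambient 20-22 °C, means ± SE, Dunnett's test against vehicle.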
# Mus musculus [8] = assay: Mean number of squares entered(counts) over a 5 min period after placement in the center of a walled arena marked out in 16 squares of equal size at 10 (mg/kg) intravenous dose in 6 mice; type: ADME, organism-based; conditions: in vivo; outline: as §3
# Mus musculus [9] = assay: Mean difference between rectal temperature measured at time zero and rectal temperature measured at 10 min at 10 (mg/kg) intravenous dose in 6 mice; type: ADME, organism-based; conditions: in vivo; outline: as §2
# Mus musculus [10] = assay: Mean number of squares entered(counts) over a 5 min period after placement in the center of a walled arena marked out in 16 squares of equal size at 3.125 (mg/kg) intravenous dose in 6 mice; type: ADME, organism-based; conditions: in vivo; outline: as §3
# Mus musculus [11] = assay: Mean percentage time spend immobile on ring between 5 and 10 min at 1.5625 (mg/kg) intravenous dose in 6 mice; type: ADME, organism-based; conditions: in vivo; outline: as §1
# Mus musculus [12] = assay: Mean difference between rectal temperature measured at time zero and rectal temperature measured at 10 min at 3.125 (mg/kg) intravenous dose in 6 mice; type: ADME, organism-based; conditions: in vivo; outline: as §2
# Mus musculus [13] = assay: Mean percentage time spend immobile on ring between 5 and 10 min at 3.125 (mg/kg) intravenous dose in 6 mice; type: ADME, organism-based; conditions: in vivo; outline: as §1
# Mus musculus [14] = assay: Mean number of squares entered(counts) over a 5 min period after placement in the center of a walled arena marked out in 16 squares of equal size at 1.5625 (mg/kg) intravenous dose in 6 mice; type: ADME, organism-based; conditions: in vivo; outline: as §3
# Mus musculus [15] = assay: Mean difference between rectal temperature measured at time zero and rectal temperature measured at 10 min at 1.5625 (mg/kg) intravenous dose in 6 mice; type: ADME, organism-based; conditions: in vivo; outline: as §2
smiles,measurement,setting,value
CCCCC/C=C\C/C=C\C/C=C\C/C=C\CCCC(=O)NC[C@H](C)O,IC50,Mus musculus [1],47 nM
same,Ki,Cannabinoid receptor [2],158 nM
same,Ki,Cannabinoid receptor [3],26 nM
CCCCC/C=C\C/C=C\C/C=C\C/C=C\CCCC(=O)NCCO [ANANDAMIDE],IC50,Mus musculus [1],52 nM
same,Ring immobility,Mus musculus [4],93.9%
same,Body temperature,Mus musculus [5],-3.18 °C
same,Ring immobility,Mus musculus [6],64.2%
same,Hypokinesia,Mus musculus [7],10.2 Counts
same,Hypokinesia,Mus musculus [8],14.7 Counts
same,Body temperature,Mus musculus [9],-1.43 °C
CCCCC/C=C\C/C=C\C/C=C\C/C=C\CCCC(=O)NC[C@@H](C)O,IC50,Mus musculus [1],100 nM
same,Ki,Cannabinoid receptor [2],> 2950 nM
same,Ki,Cannabinoid receptor [3],119 nM
CCCCC/C=C\C/C=C\C/C=C\C/C=C\CCCC(=O)N[C@H](C)CO [METHANANDAMIDE],IC50,Mus musculus [1],12 nM
same,Hypokinesia,Mus musculus [10],26.5 Counts
same,Ring immobility,Mus musculus [11],40.2%
same,Body temperature,Mus musculus [12],1.5 °C
same,Ring immobility,Mus musculus [13],87.4%
same,Hypokinesia,Mus musculus [14],76.8 Counts
same,Body temperature,Mus musculus [15],0.27 °C
CCCCC/C=C\C/C=C\C/C=C\C/C=C\CCCC(=O)N[C@@H](C)CO,IC50,Mus musculus [1],230 nM
